Reference: paper PMC4196715 (American journal of transplantation : official journal of …, 2014)
Like-named read-outs stand apart in the source and are kept apart here.

How the values were obtained:
[1] = mice, oral administration; cited from earlier work
[2] = ref Dr. A.D. McCormick, Astrazeneca, UK, personal communication; cited from earlier work
[3] = system: BALB/c to B6 cardiac allograft model; format: in vivo, mouse; settings: for graft histology on days 10–11: H&E, no-IS grafts showed severe cellular rejection; for Foxp3 mRNA expression in allografts: PCR, RAPA being superior to AZD8055; for enhancement of graft-infiltrating Foxp3+ Treg: immunoperoxidase staining of allograft, vs no IS
[4] = oral dosing, Phase I; cited from earlier work
[5] = Renal function; format: in vivo, mouse; settings: after 10 days of treatment
Procedure, shortened: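 B6 recipients of BALB/c heterotopic heart grafts were given test compound at 10 mg/kg twice daily i.p. (days 2–11) in PBS with 0.02% Tween 80 and 0.26% polyethylene glycol. Serum creatinine was measured after 10 days of treatment, n=4.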

[6] = Pharmacokinetics after i.p. administration; format: in vivo, mice; settings: for AUC 0-infinity / Apparent volume of distribution / Disposition rate constant: i.p., AZD8055 10 mg/kg plasma, RAPA 1 mg/kg whole blood; for concentration at 8 h: 10 mg/kg; for half-life: plasma (AZD8055), whole blood (RAPA), ip
[7] = system: splenic CD4+ and CD8+ T cells of heart graft recipients; format: in vivo, mouse; settings: for CD4+ T cell IFNγ production enhanced by transplantation / CD8+ T cell IFNγ production enhanced by transplantation: splenocytes, day 10–11 post-transplant
[8] = system: B6 CD3+ T cells (CD4+ and CD8+ T cell proliferation); experiment: T cell proliferation by CFSE dilution after anti-CD3/CD28 bead stimulation; format: cell-based, mouse
Procedure, shortened: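 B6 CD3+ T cells were isolated by negative selection and CFSE-labelled. 1×10^5 cells were stimulated with 2.5×10^4 CD3/CD28 Dynabeads for 5 days. Test compound (10 mM DMSO stock) was added at the start of culture, from 1.95 to 1000 nM. CFSE dilution was gated on CD4+ or CD8+ cells and expressed as percent suppression versus stimulated cells without inhibitor. n=3–4 experiments; means ± SD; t tests.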

[9] = i.v. administration, B6 mice; cited from earlier work

Compound | graft histology on days 10–11 [3] | Foxp3 mRNA expression in allografts [3] | enhancement of graft-infiltrating Foxp3+ Treg [3] | AUC 0-infinity [6] | Apparent volume of distribution [6] | Disposition rate constant [6] | half-life ([6]; mouse) | CD4+ T cell IFNγ production enhanced by transplantation [7] | CD8+ T cell IFNγ production enhanced by transplantation [7] | also measured
COc1ccc(-c2ccc3c(N4CCOC[C@@H]4C)nc(N4CCOC[C@@H]4C)nc3n2)cc1CO [AZD8055, (5-{2,4-Bis[(3S)-3-methylmorpholin-4-yl]pyrido[2,3-d]pyrimidin-7-yl}-2-methoxyphenyl) methanol] | comparatively mild mononuclear cell infiltrate | increased | 7–10 fold | 26.2 µg/mL/h | 37 mL | 0.205 h⁻¹ | 3.4 h | reaching the same levels as in naïve mice | inhibited completely | half-life [1]: approximately 2 h; fraction in plasma bound to plasma protein [2]: approximately 95%; half-life in humans [4]: approximately 2 h; adverse effects on renal function [5]: No adverse effects; serum creatinine levels ([5]; n=4): 0.2 mg/dL; concentration at 8 h ([6]; mouse, in vivo): 200 nM; concentration at 8 h ([6]; mouse, plasma, intraperitoneal): ≥ 200 nM; percentage of IFN-producing CD4+ and CD8+ T cells compared with animals given RAPA ([7]; day 20 post-transplant, not sustained at day 80): higher; concentrations at which AZD8055 surpassed the ability of RAPA to inhibit T cell proliferation ([8]; CD4+ and CD8+ T cells, CD3/CD28 beads, 5 days): ≥ 200 nM; concentration dependence of inhibition of T cell proliferation ([8]; concentrations tested between 1.95 nM and 1000 nM): dose-related inhibitory effect
CO[C@H]1C[C@@H]2CC[C@@H](C)[C@@](O)(O2)C(=O)C(=O)N2CCCC[C@H]2C(=O)O[C@H]([C@H](C)C[C@@H]2CC[C@@H](O)[C@H](OC)C2)CC(=O)[C@H](C)/C=C(\C)[C@@H](O)[C@@H](OC)C(=O)[C@H](C)C[C@H](C)/C=C/C=C/C=C/1C [RAPA, rapamycin] | comparatively mild mononuclear cell infiltrate | increased | 7–10 fold | 1.93 µg/mL/h | 74 mL | 0.141 h⁻¹ | 4.9 h | more effective inhibition | inhibited completely | recipients with long-term graft survival (>80 days) ([3]; 10-day course, AZD8055 10 mg/kg twice daily i.p., RAPA 1 mg/kg/day i.p.): fifty; half-life [9]: 6.4 h; concentration at 24 h ([6]; mouse, whole blood, intraperitoneal, 1 mg/kg): > 10 nM
